# A selection: hits, their analogues and other compounds. The true share with any hit is near 2.6%.
# GRK2 inh – human GRK2 inhibition via aptamer displacement | P25098 | actives 0.59% (n = 330,000) | inhibition of aptamer binding, % at 10 µM | bead flow cytometry, FAM-aptamer displacement from GRK2 | AID 488847;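 active = inhibition of aptamer binding above 40%, roughly 3 SD of noise, on plates passing a quality check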;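 also: median bead fluorescence of bound FAM aptamer so fluorescent compounds give negative values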
# Myeloid diff 2 – promotes myeloid progenitor differentiation | ER-HoxA9 myeloid progenitors, lysozyme-GFP differentiation, flow cytometry | calls only at 10 µM | actives 1% (n = 360,000) | AID 624256;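 active = normalized GFP-positive differentiation at or above the plate's own cutoff, the solvent-only control mean plus 3 SD; inconclusive = no clear call, values can overlap the other calls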;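 also: cells exposed to compound for four days before flow analysis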
# T cell HTS – T cell immune modulators affecting CD8 T cell-vesicle binding | 2C CD8+ T cell-vesicle binding, flow cytometry; stronger effect = lower value | response (vesicle binding), % at 7 µM | actives 0.068% (n = 330,000) | AID 2052;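 active = response, share of CD8 T cells binding vesicles, and their 90th percentile fluorescence all below set limits, cut at about 80% in these data, passing the limit was not always enough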;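 also: values below 100% mean blocked vesicle binding to the CD8+ T cells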
#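 Test system: purified 2C TCR transgenic mouse naive CD8+ T cells. Probe or stimulus: QL9-peptide-loaded Drosophila micro-vesicles bearing Ld, ICAM-1 and B7-1. Incubation: binding step 1.5 h, 37 °C, antibody labelling 20 min, ice. Measured by: flow cytometry of vesicle-bound cells.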
# Rin1-Abl PPI inh – human Rin1-Abl interaction inhibition; P00519+Q13671; actives 0.4% (n = 360,000); TR-FRET Rin1/Abl binding, biochemical; inhibition, % at 7.35 µM; in the data active = inhibition above about 5%, passing the limit was not always enough
# Rce1 inh – blocks yeast Ras-converting enzyme. Q03530. actives 0.27% (n = 290,000). yeast membranes, quenched prenylated peptide cleavage fluorescence. calls only;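 active = fall in fluorescence gain of 50% or more versus controls, with final raw signal at or below 3038400; inconclusive = same 50% fall but final raw signal above 3038400; inactive = fall in fluorescence gain under 50%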;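 also: plate controls were neutral control wells for no effect and wells lacking membranes for full effect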
# Target sequence (Q03530 whole entry, looked up): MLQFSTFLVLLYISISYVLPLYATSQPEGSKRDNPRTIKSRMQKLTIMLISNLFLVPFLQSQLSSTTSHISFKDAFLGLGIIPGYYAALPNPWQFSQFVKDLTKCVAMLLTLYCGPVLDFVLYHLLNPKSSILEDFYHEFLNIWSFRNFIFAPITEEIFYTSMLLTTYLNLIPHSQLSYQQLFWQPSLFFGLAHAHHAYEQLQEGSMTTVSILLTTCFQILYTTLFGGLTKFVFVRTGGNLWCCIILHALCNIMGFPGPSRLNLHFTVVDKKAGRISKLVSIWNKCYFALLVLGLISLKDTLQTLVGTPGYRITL
# SKN-1 inh – inhibitors of C. elegans SKN-1; C. elegans VP596 Pgst-4::GFP/RFP ratio, acrylamide-induced, 24 h; actives 0.49% (n = 360,000); inhibition, % at 21.8 µM; AID 624304;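 active = interference check ratio from 0.5 to 1.5 plus GFP to RFP signal ratio inhibition reaching or exceeding a fixed threshold, cut at about 30% in these data, passing the limit was not always enough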
# * = called active by the depositor; i = inactive; ? = inconclusive; . = no result shown; + = active, no number.
SMILES,GRK2 inh,Myeloid diff 2,T cell HTS,Rin1-Abl PPI inh,Rce1 inh,SKN-1 inh
CCC(C(=O)NCCCN1CCCC1=O)n1c2ccccc2c2nc(=O)cc(C)n21 (centres undefined),3.0,i,249.8,-0.9,i,8.9
c1ccc(CC(Nc2ccccn2)c2ccccc2)cc1 (centres undefined),2.0,i,431.2,-1.6,i,-3.0
Cc1cc2c(n1-c1ccc(C(=O)O)cc1)CCCCC2,68.0*,.,159.5,.,i,.
CCOC(=O)c1cc(CC)sc1NC(=O)CN1C(=O)C(=O)N(CC(C)C)C1=O,0.0,i,419.5,0.2,i,9.3
CC(NC(=O)NC(=O)c1cccc(Cl)c1)c1ccccc1 (centres undefined),1.0,i,297.3,3.4,i,1.9
Cc1ccc(C)c(S(=O)(=O)NCC(=O)Nc2ccc3c(c2)OCO3)c1,0.0,i,457.2,4.7,i,6.6
OCCN(Cc1ccccc1)CC(O)COc1ccc2c(c1)OCO2 (centres undefined),1.0,i,339.4,6.9,i,-1.7
CC(NC(=O)c1cccc(N(C)C)c1)c1ccc(-n2ccnc2)cc1 (centres undefined),2.0,i,203.1,-2.8,i,-20.1
O=C(O)c1ccc(N/N=C/C=C/c2ccc([N+](=O)[O-])o2)cc1,91.0*,i,370.4,-6.2,i,27.6
Cc1cccc(C#Cc2ccccc2)n1,0.0,i,714.2,-0.1,.,46.2*
O=S(=O)(Nc1ncnc2sc3c(c12)CCC3)c1cc(F)ccc1F,0.0,i,269.7,-1.1,i,-6.9
O=C(Nc1ccc(F)cc1)c1ccc(C(=O)N2CCOCC2)cc1,.,i,.,-1.0,i,7.1
CCOc1cc(NC(=S)NCCCN2CCOCC2)c(OCC)cc1NC(=O)c1ccc(C)cc1,0.0,i,347.0,0.9,i,-12.8
Cc1ccc(-c2ccnc(-c3ccc(O)cc3)n2)cc1,0.0,i,189.5,5.5,i,-0.3
CCCS(=O)(=O)NC(=O)C1(C)CCN(C(=O)c2cc(C(C)(C)C)nn2C)C1 (centres undefined),.,i,.,-3.0,.,-7.9
NNC(=O)c1cccc(COc2ccc(Br)cc2)c1,0.0,+,233.4,-2.2,i,-10.7
CCOCCCn1c(=N)c(C(=O)NCc2ccc3c(c2)OCO3)cc2c(=O)n3ccccc3nc21,.,.,.,.,i,.
NC(c1csc(NC(=O)c2cccc(OC(F)(F)F)c2)n1)c1ccccc1Cl (centres undefined),.,+,.,0.8,.,4.3
O=C(CSc1oc(-c2ccc(F)cc2)nc1S(=O)(=O)c1ccc(F)cc1)NCC1CCCO1 (centres undefined),1.0,i,503.4,1.4,i,-2.9
O=C1C=C(c2ccc3c(c2)OCO3)C[C@@H](c2ccc(Cl)cc2)C1,2.0,i,676.8,3.6,.,-6.0
CCOC(=O)c1sc2nc(C3CC3)cc(-c3ccc(F)cc3)c2c1N,0.0,i,192.9,-0.5,+,4.6
Cc1noc(C)c1C(=O)N1CCC2(CC1)Oc1ccc(F)cc1C(=O)C21CC(c2ccc(Cl)cc2)=NO1 (centres undefined),0.0,+,503.1,1.9,i,-1.1
COc1ccc(C(C)=O)cc1Cn1c(C)c(C(=O)NCc2ccc(C(C)C)cc2)sc1=O,.,+,.,2.5,.,-0.5
C[C@]1(CC/C(=C/CO)CO)[C@H](CO)CC[C@@]23COC(=O)C2=CCC[C@@H]31,0.0,i,99.4,0.1,.,6.1
O=C(CN1C(=O)NC2(CCCCCC2)C1=O)NCCc1ccccc1,0.0,i,319.7,0.8,.,17.1
SMILES,GRK2 inh,Myeloid diff 2,T cell HTS,Rin1-Abl PPI inh,Rce1 inh,SKN-1 inh
CCOC(=O)N1CCN(C(=O)CN(C2CCCCC2)S(=O)(=O)c2ccc(Cl)cc2)CC1,1.0,+,570.7,0.6,i,6.4
Cc1ccc(C)c(Oc2cc(F)nc(N)n2)c1,3.0,+,357.5,4.8,i,6.4
NCCCNc1nc(N)c([N+](=O)[O-])c(NC2CCCCC2)n1,0.0,i,183.1,-5.2,i,20.3
Cc1cc(OCCCCN2C(=O)NC(C)(C)C2=O)cc(C)c1Cl,1.0,i,348.3,-8.2,i,39.3*
CN(c1ccccc1)c1nc2ccsc2c(=O)s1,0.0,i,237.3,-13.1,i,43.0*
CCN(CC)CCCNc1nc2cc(OC)c(OC)cc2c2nc(-c3ccccc3)nn12,0.0,i,391.4,4.1,i,-36.5
O=C1CCCC/C=C\C[C@H](CC(=O)N(CCO)Cc2ccccc2)C(=O)N[C@@H](c2ccccc2)CO1,0.0,i,61.9*,0.5,.,4.7
Cc1c(OCC(=O)OC(C)(C)C)ccc2c3c(c(=O)oc12)CCC3,0.0,i,266.7,-1.8,i,4.6
COc1cccc(CC2(CO)CCN(C(=O)NCCc3ccccc3)CC2)c1,2.0,+,345.2,-4.5,i,-4.4
CN(C)c1ccccc1-c1cc(NC=O)c2ncc(-c3cccc(C(F)(F)F)c3)n2c1,.,+,.,-26.1,.,-32.2
Cc1c(C)n(CC(O)CN2CCCCCC2)c2ccccc12 (centres undefined),0.0,i,232.9,-1.3,i,-0.1
O=C(c1cc(COc2ccc(F)cc2Cl)on1)N1CC2C[C@@H]3CC1C[C@H](C2)C3,0.0,i,210.3,5.2,i,35.5*
O=C(Cn1nnc(-c2cc(C(F)(F)F)cc(C(F)(F)F)c2)n1)NNC(=S)Nc1ccc(Cl)cc1,1.0,i,i,-1.0,i,3.0
CCN1CCN(C(=O)CN2C(=O)COc3ccc(S(=O)(=O)N4CCOCC4)cc32)CC1,0.0,i,429.0,-2.2,i,15.4
Cc1ccc(/C=C2/SC(=Nc3ccc(F)cc3)NC2=O)s1,0.0,i,216.4,0.4,i,40.2*
COc1ccc(Nc2nc(Cl)c(C=O)s2)cc1,2.0,+,155.4,-4.5,i,-1.4
COc1ccc(Cc2nc3ccc(C(=O)N(C)CC4COCCO4)cc3o2)cc1 (centres undefined),0.0,i,302.7,2.0,i,1.1
CCc1ccc(C(O)c2ncc(-c3cccc(F)c3)[nH]2)cc1 (centres undefined),.,i,.,-0.6,.,23.8
O=c1c[n+]([O-])c2ccccc2n1OCc1c(F)cccc1F,1.0,+,289.0,-2.0,i,11.8
O=C(CC1SC(N2CCCCC2)=NC1=O)Nc1ccc(C(=O)NCc2ccccc2)cc1 (centres undefined),0.0,i,342.4,4.0,.,4.5
COc1ccc(C(=O)c2sc3nc(-c4ccccc4)ccc3c2N)cc1,6.0,+,i,-0.5,i,3.2
Cc1ccc2c(c1)c(C)c(C)n2CC(O)CN1CCOCC1 (centres undefined),0.0,i,196.9,-0.3,i,39.3*
CC(C)OC(=O)C(C(=O)C(F)(F)F)c1cc(NS(=O)(=O)c2ccc3ccccc3c2)c2ccccc2c1O (centres undefined),0.0,+,261.7,-2.2,i,3.1
CC1(CC(=O)N/N=C/c2cc(Br)c(O)cc2O)OCCO1,0.0,i,347.2,-1.8,i,2.0

# Assay outcomes deposited in PubChem BioAssay by several laboratories.
